Numbering of substitutions follows the chain as printed.
Assays:
[1] = target: T1, Free fatty acid receptor 4 (Homo sapiens, UniProt Q5NUL3); experiment: Agonist activity at human FFA4 receptor expressed in human U2OS cells co-expressing Galpha16 assessed as calcium mobilization by Fluo-4 dye based FLIPR assay; assay type: functional, cell-based
T1 sequence (Q5NUL3 whole entry): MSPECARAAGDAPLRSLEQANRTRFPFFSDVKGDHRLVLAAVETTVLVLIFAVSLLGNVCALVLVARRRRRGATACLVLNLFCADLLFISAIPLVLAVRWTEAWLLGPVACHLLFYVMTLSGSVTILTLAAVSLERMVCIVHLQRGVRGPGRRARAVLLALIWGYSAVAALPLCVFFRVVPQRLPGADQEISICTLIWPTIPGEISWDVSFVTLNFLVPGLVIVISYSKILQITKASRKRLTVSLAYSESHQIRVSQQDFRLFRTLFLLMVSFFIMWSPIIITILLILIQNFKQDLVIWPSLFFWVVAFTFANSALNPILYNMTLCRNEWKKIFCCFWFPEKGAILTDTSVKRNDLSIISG
Outline: (§1)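 U2OS cells transiently expressing human FFA1 or FFA4. Agonism measured from a ten-point dose-response curve with FLIPR readout, giving EC50 (nM) and efficacy (% max response). Values are means of three experiments.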

[2] = target: T2, Free fatty acid receptor 1 (Homo sapiens, UniProt O14842); experiment: Agonist activity at human FFA1 receptor expressed in human U2OS cells co-expressing Galpha16 assessed as calcium mobilization by Fluo-4 dye based FLIPR assay; assay type: functional, cell-based; conditions: read-out: EC50; outline: as §1
T2 sequence (O14842 whole entry): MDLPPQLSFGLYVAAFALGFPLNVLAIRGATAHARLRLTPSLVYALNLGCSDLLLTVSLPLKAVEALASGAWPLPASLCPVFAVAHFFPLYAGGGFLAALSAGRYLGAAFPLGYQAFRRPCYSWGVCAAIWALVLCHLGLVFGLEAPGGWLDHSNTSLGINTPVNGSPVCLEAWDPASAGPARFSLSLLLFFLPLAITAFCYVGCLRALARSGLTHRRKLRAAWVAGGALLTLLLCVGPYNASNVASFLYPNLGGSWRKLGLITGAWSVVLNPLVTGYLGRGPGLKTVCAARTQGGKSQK

[3] = target: T3, Free fatty acid receptor 4 (Homo sapiens) (UniProt Q5NUL3); experiment: Agonist activity at human FFA4 receptor expressed in human U2OS cells co-expressing Galpha16 assessed as calcium mobilization by Fluo-4 dye based FLIPR assay relative to GSK137647A; assay type: functional, cell-based; outline: as §1
T3 sequence (whole entry): T1 sequence (Q5NUL3 whole entry)

[4] = target: T2, Free fatty acid receptor 1; experiment: Agonist activity at human FFA1 receptor expressed in human U2OS cells co-expressing Galpha16 assessed as calcium mobilization by Fluo-4 dye based FLIPR assay relative to GSK137647A; assay type: functional, cell-based; outline: as §1
Homo sapiens = species: Homo sapiens; experiment: Selectivity ratio of EC50 for human FFA1 receptor expressed in human U2OS cells co-expressing Galpha16 to EC50 for human FFA4 receptor expressed in human U2OS cells co-expressing Galpha16; assay type: cell-based
[5] = Clearance in C57BL/6J mouse at 4.2 mg/kg, iv; assay type: ADME, organism-based; conditions: in vivo
Outline: (§2)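 C57BL/6J mice (n = 2) dosed intravenously at 3 or 4.2 mg/kg. Clearance (mL/min/kg) and AUC (hr*ng/mL) derived from plasma concentrations.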

[6] = AUC in C57BL/6J mouse at 4.2 mg/kg, iv; assay type: ADME, organism-based; conditions: in vivo; outline: as §2
[7] = Cmax in C57BL/6J mouse at 10 mg/kg, po; assay type: ADME, organism-based; design: dose 10 mg/kg, route oral; conditions: in vivo
Outline: (§3)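 C57BL/6J mice (n = 2), single oral dose of 10 mg/kg given as a suspension in 0.5% HMPC: 0.1% Tween. Plasma Cmax and AUC (hr*ng/mL) measured; %F calculated against the IV leg.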

[8] = AUC in C57BL/6J mouse at 10 mg/kg, po; assay type: ADME, organism-based; conditions: in vivo; outline: as §3
[9] = Oral bioavailability in C57BL/6J mouse at 10 mg/kg; assay type: ADME, organism-based; conditions: in vivo; outline: as §3
[10] = Half life in C57BL/6J mouse at 10 mg/kg, po; assay type: ADME, organism-based; conditions: in vivo
[11] = Protein binding in human plasma; assay type: ADME, cell-free; conditions: read-out: PPB
[12] = target: T4, Free fatty acid receptor 4 (Mus musculus) (UniProt Q7TMA4); experiment: Agonist activity at mouse FFA4 receptor relative to control
T4 sequence (whole entry): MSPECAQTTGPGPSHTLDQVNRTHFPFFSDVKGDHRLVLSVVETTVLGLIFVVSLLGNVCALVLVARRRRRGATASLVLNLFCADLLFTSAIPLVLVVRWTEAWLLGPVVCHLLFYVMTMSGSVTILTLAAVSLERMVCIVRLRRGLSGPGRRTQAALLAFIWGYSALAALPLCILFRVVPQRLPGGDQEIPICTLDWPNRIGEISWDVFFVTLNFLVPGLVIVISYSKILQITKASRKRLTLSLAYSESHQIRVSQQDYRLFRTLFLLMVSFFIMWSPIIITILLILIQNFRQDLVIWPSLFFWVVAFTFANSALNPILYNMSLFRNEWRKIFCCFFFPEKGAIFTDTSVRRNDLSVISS

[13] = target: T5, Free fatty acid receptor 4 (Mus musculus, UniProt Q7TMA4); experiment: Agonist activity at mouse FFA4 receptor
T5 sequence (Q7TMA4 whole entry): T4 sequence (whole entry)

[14] = target: T6, Free fatty acid receptor 4 (Rattus norvegicus, UniProt Q2AC31); experiment: Agonist activity at rat FFA4 receptor
T6 sequence (Q2AC31 whole entry): T4 sequence (whole entry) with H15R, L17P, V42L, A66V, A75V, N328S, D348E, V351I, S361T

[15] = target: T7, Free fatty acid receptor 4 (Rattus norvegicus) (UniProt Q2AC31); experiment: Agonist activity at rat FFA4 receptor relative to control
T7 sequence (whole entry): T4 sequence (whole entry) with H15R, L17P, V42L, A66V, A75V, N328S, D348E, V351I, S361T

[16] = target: Free fatty acid receptor 1 (Mus musculus, UniProt Q76JU9); experiment: Agonist activity at mouse FFA1 receptor
Chain of Free fatty acid receptor 1 (Mus musculus, UniProt Q76JU9) (Q76JU9 whole entry): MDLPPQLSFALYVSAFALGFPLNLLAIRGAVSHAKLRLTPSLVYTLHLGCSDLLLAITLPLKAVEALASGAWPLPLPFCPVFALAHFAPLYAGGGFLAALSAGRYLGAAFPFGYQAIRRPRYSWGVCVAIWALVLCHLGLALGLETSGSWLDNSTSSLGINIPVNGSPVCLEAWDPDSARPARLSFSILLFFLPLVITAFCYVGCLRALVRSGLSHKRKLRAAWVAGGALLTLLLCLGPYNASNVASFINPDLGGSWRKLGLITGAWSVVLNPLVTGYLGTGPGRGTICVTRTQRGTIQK

[17] = target: Free fatty acid receptor 1 (Mus musculus) (UniProt Q76JU9); experiment: Agonist activity at mouse FFA1 receptor relative to control
Chain of Free fatty acid receptor 1 (Mus musculus) (Q76JU9 whole entry): as above

[18] = target: Free fatty acid receptor 1 (Rattus norvegicus, UniProt Q8K3T4); experiment: Agonist activity at rat FFA1 receptor
Chain of Free fatty acid receptor 1 (Rattus norvegicus, UniProt Q8K3T4) (Q8K3T4 whole entry): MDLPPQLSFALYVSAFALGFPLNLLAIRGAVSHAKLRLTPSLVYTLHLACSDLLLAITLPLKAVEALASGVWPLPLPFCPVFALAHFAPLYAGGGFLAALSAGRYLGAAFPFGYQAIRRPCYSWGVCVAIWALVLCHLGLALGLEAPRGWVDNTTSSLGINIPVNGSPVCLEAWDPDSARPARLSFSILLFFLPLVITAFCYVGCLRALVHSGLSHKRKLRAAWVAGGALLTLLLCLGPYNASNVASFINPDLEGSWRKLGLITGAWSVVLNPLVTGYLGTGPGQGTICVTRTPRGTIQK

[19] = target: T8, Free fatty acid receptor 2 (Homo sapiens, UniProt O15552); experiment: Agonist activity at human FFA2 receptor by FLIPR assay
T8 sequence (O15552 whole entry): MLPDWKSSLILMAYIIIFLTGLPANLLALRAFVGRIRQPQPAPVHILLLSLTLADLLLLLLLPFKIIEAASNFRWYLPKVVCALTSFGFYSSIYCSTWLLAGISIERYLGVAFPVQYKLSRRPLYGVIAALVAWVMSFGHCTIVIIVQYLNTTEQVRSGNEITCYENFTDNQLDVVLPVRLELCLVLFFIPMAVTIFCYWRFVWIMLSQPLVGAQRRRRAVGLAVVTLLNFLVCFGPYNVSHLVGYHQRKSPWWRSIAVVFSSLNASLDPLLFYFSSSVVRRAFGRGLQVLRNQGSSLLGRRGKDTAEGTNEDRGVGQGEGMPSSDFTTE
Outline: (§4)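 Human FFA2 or FFA3 agonism tested in FLIPR-based full-curve functional assays. EC50 (nM) and max response (%) reported.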

[20] = target: T9, Free fatty acid receptor 3 (Homo sapiens, UniProt O14843); experiment: Agonist activity at human FFA3 receptor by FLIPR assay; outline: as §4
T9 sequence (O14843 whole entry): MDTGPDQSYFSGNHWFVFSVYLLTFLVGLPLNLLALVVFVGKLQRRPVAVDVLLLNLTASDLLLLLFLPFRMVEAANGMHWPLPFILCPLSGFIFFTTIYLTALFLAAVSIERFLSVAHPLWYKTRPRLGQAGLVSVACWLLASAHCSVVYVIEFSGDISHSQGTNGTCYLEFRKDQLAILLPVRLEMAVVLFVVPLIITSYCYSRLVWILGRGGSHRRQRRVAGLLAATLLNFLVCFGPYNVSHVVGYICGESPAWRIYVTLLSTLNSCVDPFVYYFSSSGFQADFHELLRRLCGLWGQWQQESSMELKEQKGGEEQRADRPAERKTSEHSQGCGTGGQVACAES

[21] = target: T10, Free fatty acid receptor 2 (Homo sapiens) (UniProt O15552); experiment: Agonist activity at human FFA2 receptor by FLIPR assay relative to control; outline: as §4
T10 sequence (whole entry): T8 sequence (O15552 whole entry)

Rattus norvegicus [22] = species: Rattus norvegicus; experiment: Selectivity ratio of EC50 for rat FFA1 receptor to EC50 for rat FFA4 receptor
Mus musculus [23] = species: Mus musculus; experiment: Selectivity ratio of EC50 for mouse FFA1 receptor to EC50 for mouse FFA4 receptor
Rattus norvegicus [24] = experiment: Antidiabetic activity in ZDF rat assessed as plasma glucose level at 10 mg/kg bid for 14 days (reference value: 192 mg/dl); assay type: functional
Rattus norvegicus [25] = experiment: Antidiabetic activity in ZDF rat assessed as plasma glucose level at 100 mg/kg bid for 14 days (reference value: 192 mg/dl); assay type: functional
Mus musculus [26] = experiment: Antidiabetic activity in db/db mouse assessed as plasma glucose level at 100 mg/kg, po bid after 2 weeks (reference value: 276 mg/dl); assay type: functional
Outline: (§5)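 Fed db/db mice given vehicle or 100 mg/kg orally twice daily for 2 weeks. Blood glucose measured before treatment and after 1 and 2 weeks; HbA1c measured before and after 2 weeks.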

Mus musculus [27] = experiment: Antidiabetic activity in db/db mouse assessed as reduction in HbA1c level at 100 mg/kg, po bid after 2 weeks relative to control; assay type: functional; design: scale not given: the % may be the effect or the level left; outline: as §5

EC50 [1]: 0.299 µM
EC50 [2]: 11.8 µM
%max [3]: 124%
%max [4]: 105%
clearance [5]: 20 mL/min/kg
AUC [6]: 3620 ng·h/mL
Cmax [7]: 6780 ng/mL
AUC [8]: 9440 ng·h/mL
bioavailability [9]: 110%
half-life [10]: 1.7 h
fraction unbound [11]: 0.001
%max [12]: 108%
EC50 [13]: 0.07 µM
EC50 [14]: 0.23 µM
%max [15]: 110%
EC50 [16]: 6.21 µM
%max [17]: 83%
EC50 [18]: > 30 µM
EC50 [19]: 25.3 µM
EC50 [20]: > 50 µM
%max [21]: 59%
Ratio EC50 (Rattus norvegicus [22]): > 85
Ratio EC50 (Mus musculus [23]): > 85
Structure (SMILES): COc1ccc(C(F)(F)F)cc1COc1ccc(CCC(=O)O)cc1C
Ratio EC50 (Homo sapiens): 40
Activity (Rattus norvegicus [24]): 151 mg/dL
Activity (Rattus norvegicus [25]): 139 mg/dL
Activity (Mus musculus [26]): 106 mg/dL
Activity (Mus musculus [27]): 1.6%
